For test [1], the system named is Staphylococcus aureus. Kind of test: Antibacterial activity against community acquired methicillin-resistant Staphylococcus aureus HT20041010 in CCY media. It counts as functional. The gist of the method: (§1)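 MIC by CLSI-standard broth microdilution, run both in Mueller-Hinton broth and in casein hydrolysate-yeast extract (CCY) medium. Inoculum 5 × 10^5 CFU/ml.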

Test [2] concerns Staphylococcus aureus. Put plainly: Antibacterial activity against community acquired methicillin-resistant Staphylococcus aureus HT20010734 in CCY medium. The format is functional. Put shortly:
as §1

Test [3] concerns Staphylococcus aureus. Kind of test: Antibacterial activity against Staphylococcus aureus LUG855 in Mueller-Hinton medium. The format is functional. Put shortly:
as §1

Test [4] deals with Staphylococcus aureus. Put plainly: Increase in Panton-Valentine leukocidin level in community acquired methicillin-resistant Staphylococcus aureus HT20010734 in CYY medium. It counts as functional, organism-based. The gist of the method:
(§2)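 Viable counts by plating diluted broth. Supernatant PVL measured by sandwich ELISA. μg PVL per log10 CFU is expressed as a percentage of the drug-free control. Means ± SD of five (LUG855) or three (clinical isolates) experiments. One-way ANOVA with Dunnett's test.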

The test system of test [5] is Staphylococcus aureus. Put plainly: Increase in Panton-Valentine leukocidin level in community acquired methicillin-resistant Staphylococcus aureus HT20030203 in CYY medium. The format is functional, organism-based. Put shortly: as §2
The subject of test [6] is Staphylococcus aureus. Kind of test: Antibacterial activity against community acquired methicillin-resistant Staphylococcus aureus HT20030203 in Mueller-Hinton medium. The format is functional. Put shortly:
as §1

In test [7] the test system is Staphylococcus aureus. Kind of test: Increase in Panton-Valentine leukocidin level in Staphylococcus aureus LUG855 in CCY medium. It counts as functional, organism-based. Put shortly:
as §2

Test [8] concerns Staphylococcus aureus. Put plainly: Increase in Panton-Valentine leukocidin level in community acquired methicillin-resistant Staphylococcus aureus HT20041010 in CYY medium. It counts as functional, organism-based. Put shortly:
as §2

For test [9], the system named is Staphylococcus aureus. Kind of test: Increase in Panton-Valentine leukocidin level in community acquired methicillin-resistant Staphylococcus aureus HT20040332 in CYY medium. The format is functional, organism-based. Put shortly:
as §2

Test [10] relates to Staphylococcus aureus. Put plainly: Antibacterial activity against community acquired methicillin-resistant Staphylococcus aureus HT20020488 in CCY medium. It counts as functional. Put shortly: as §1
Test [11] has as its system Staphylococcus aureus. Put plainly: Antibacterial activity against community acquired methicillin-resistant Staphylococcus aureus HT20030203 in CCY media. It counts as functional. The gist of the method: as §1
Test [12] has as its system Staphylococcus aureus. Put plainly: Antibacterial activity against community acquired methicillin-resistant Staphylococcus aureus HT20040332 in Mueller-Hinton medium. It counts as functional. Put shortly:
as §1

Test [13] concerns Staphylococcus aureus. Put plainly: Antibacterial activity against community acquired methicillin-resistant Staphylococcus aureus HT20041010 in Mueller-Hinton medium. The format is functional. The gist of the method:
as §1

The test system of test [14] is Staphylococcus aureus. Put plainly: Antibacterial activity against community acquired methicillin-resistant Staphylococcus aureus HT20040332 in CCY media. It counts as functional. The gist of the method:
as §1

Test [15] relates to Staphylococcus aureus. Put plainly: Antibacterial activity against community acquired methicillin-resistant Staphylococcus aureus HT20020488 in Mueller-Hinton medium. The format is functional. The gist of the method:
as §1

Test [16] relates to Staphylococcus aureus. Put plainly: Antibacterial activity against Staphylococcus aureus LUG855 in CCY media. The format is functional. Put shortly:
as §1

The test system of test [17] is Staphylococcus aureus. Put plainly: Antibacterial activity against community acquired methicillin-resistant Staphylococcus aureus HT20010734 in Mueller-Hinton medium. The format is functional. Put shortly:
as §1

The subject of test [18] is Staphylococcus aureus. Put plainly: Decrease in Panton-Valentine leukocidin level in community acquired methicillin-resistant Staphylococcus aureus HT20040332 in CYY medium. It counts as functional, organism-based. Put shortly:
as §2

Test [19] concerns Staphylococcus aureus. Kind of test: Decrease in Panton-Valentine leukocidin level in community acquired methicillin-resistant Staphylococcus aureus HT20010734 in CYY medium. It counts as functional, organism-based. The gist of the method: as §2
In test [20] the test system is Staphylococcus aureus. Put plainly: Decrease in Panton-Valentine leukocidin level in community acquired methicillin-resistant Staphylococcus aureus HT20020488 in CYY medium. The format is functional, organism-based. Put shortly:
as §2

Test [21] concerns Staphylococcus aureus. Kind of test: Decrease in Panton-Valentine leukocidin level in Staphylococcus aureus LUG855 in CCY medium. It counts as functional, organism-based. The gist of the method: as §2
Test [22] relates to Staphylococcus aureus. Put plainly: Decrease in Panton-Valentine leukocidin level in community acquired methicillin-resistant Staphylococcus aureus HT20041010 in CYY medium. It counts as functional, organism-based. Put shortly:
as §2

In test [23] the test system is Staphylococcus aureus. Put plainly: Decrease in Panton-Valentine leukocidin level in community acquired methicillin-resistant Staphylococcus aureus HT20030203 in CYY medium. It counts as functional, organism-based. Put shortly:
as §2

The structures appear in SMILES notation. In brackets after ≈: the same amount, converted by molar mass. Activity calls are given as the source filed them. The rule behind the calls is not given here.

In general, MIC refers to the least concentration at which growth counts as inhibited.

With `Cc1onc(-c2ccccc2)c1C(=O)N[C@@H]1C(=O)N2[C@@H]1SC(C)(C)[C@@H]2C(=O)O` [OXACILLIN], the minimal inhibitory concentration (MIC) in the test on Staphylococcus aureus [1] was determined as 16 µg/mL (≈ 39.9 µM); in the test with Staphylococcus aureus [2], 16 µg/mL (≈ 39.9 µM); against Staphylococcus aureus [3] it was 0.12 µg/mL (≈ 0.299 µM); with Staphylococcus aureus [6], 32 µg/mL (≈ 79.7 µM); against Staphylococcus aureus [10], 8 µg/mL (≈ 19.9 µM); in the test on Staphylococcus aureus [11] it was 16 µg/mL (≈ 39.9 µM). Further, the MIC stood at 16 µg/mL (≈ 39.9 µM) with Staphylococcus aureus [12]; 32 µg/mL (≈ 79.7 µM) against Staphylococcus aureus [13]; 8 µg/mL (≈ 19.9 µM) in the test with Staphylococcus aureus [14]; 8 µg/mL (≈ 19.9 µM) in the test on Staphylococcus aureus [15]; 0.06 µg/mL (≈ 0.149 µM) in the test with Staphylococcus aureus [16]; 32 µg/mL (≈ 79.7 µM) with Staphylococcus aureus [17]. For the same molecule, the result in the test with Staphylococcus aureus [4], in the test with Staphylococcus aureus [5], in the test on Staphylococcus aureus [7], in the test on Staphylococcus aureus [8] and with Staphylococcus aureus [9] was Active.

Regarding `CC(=O)NC[C@H]1CN(c2ccc(N3CCOCC3)c(F)c2)C(=O)O1` [LINEZOLID], the Activity entry with Staphylococcus aureus [18], in the test on Staphylococcus aureus [19], in the test with Staphylococcus aureus [20], in the test with Staphylococcus aureus [21], in the test on Staphylococcus aureus [22] and in the test with Staphylococcus aureus [23] was “Dose-dependent effect” in each case. Besides, the MIC is 1 µg/mL (≈ 2.96 µM) in the test on Staphylococcus aureus [3]; 1 µg/mL (≈ 2.96 µM) against Staphylococcus aureus [6]; 1 µg/mL (≈ 2.96 µM) in the test on Staphylococcus aureus [12]; 1 µg/mL (≈ 2.96 µM) with Staphylococcus aureus [13]; 0.5 µg/mL (≈ 1.48 µM) against Staphylococcus aureus [15]; 0.5 µg/mL (≈ 1.48 µM) with Staphylococcus aureus [17].

As to `CC(=O)O[C@H]1C[C@@]2(C)[C@@H](C[C@@H](O)[C@H]3[C@@]4(C)CC[C@@H](O)[C@@H](C)[C@@H]4CC[C@@]32C)/C1=C(\CCC=C(C)C)C(=O)O` [FUSIDIC ACID], the minimum inhibitory concentration (MIC) is 128 µg/mL (≈ 248 µM) in the test on Staphylococcus aureus [1]; < 0.03 µg/mL in the test on Staphylococcus aureus [3]; 0.12 µg/mL (≈ 0.232 µM) in the test with Staphylococcus aureus [6]; 4 µg/mL (≈ 7.74 µM) in the test on Staphylococcus aureus [10]; 0.06 µg/mL (≈ 0.116 µM) with Staphylococcus aureus [11]; > 128 µg/mL against Staphylococcus aureus [13]. Moreover, the minimum inhibitory concentration (MIC) in the test on Staphylococcus aureus [15] is 4 µg/mL (≈ 7.74 µM); against Staphylococcus aureus [16] it was < 0.03 µg/mL.

With `CCC[C@@H]1C[C@@H](C(=O)N[C@@H]([C@H]2O[C@H](SC)[C@H](O)[C@@H](O)[C@H]2O)[C@H](C)Cl)N(C)C1` [CLINDAMYCIN], the Activity result with Staphylococcus aureus [18], in the test on Staphylococcus aureus [19], in the test with Staphylococcus aureus [20], with Staphylococcus aureus [21], in the test with Staphylococcus aureus [22] and with Staphylococcus aureus [23] was “Dose-dependent effect” in each case. Besides, the MIC in the test with Staphylococcus aureus [1] is > 128 µg/mL; with Staphylococcus aureus [2], 0.25 µg/mL (≈ 0.588 µM); in the test on Staphylococcus aureus [3], 0.06 µg/mL (≈ 0.141 µM); in the test on Staphylococcus aureus [6], 0.12 µg/mL (≈ 0.282 µM); in the test on Staphylococcus aureus [10], > 128 µg/mL; against Staphylococcus aureus [11], 0.25 µg/mL (≈ 0.588 µM). Besides, the minimal inhibitory concentration (MIC) in the test with Staphylococcus aureus [12] was > 128 µg/mL; with Staphylococcus aureus [13], > 128 µg/mL; in the test on Staphylococcus aureus [14], > 128 µg/mL; in the test on Staphylococcus aureus [15], > 128 µg/mL; against Staphylococcus aureus [16], 0.12 µg/mL (≈ 0.282 µM); against Staphylococcus aureus [17], 0.12 µg/mL (≈ 0.282 µM).

For the origin of these results see ChEMBL document CHEMBL1147090, “Effect of antibiotics on Staphylococcus aureus producing Panton-Valentine leukocidin” (2007).
